# Reference: publication PMC9214849 (Chemical Science, 2022)
# Tests used:
# [1] = system: Candida albicans, Escherichia coli, Enterococcus faecalis, and Staphylococcus epidermidis; settings: ref 41,42 (Aβ); 43 (hIAPP); 44,45 (GNNQQNY); 46 (KLVFFGAIL); cited from earlier work
# [2] = molecular target: T1, human calcitonin1-32 (hCT) (Homo sapiens, UniProt P01258); test: AFM morphology of aggregates, hCT; type: biochemical; settings: pure hCT 20 μM, 24 h
# T1 sequence (P01258 85-116): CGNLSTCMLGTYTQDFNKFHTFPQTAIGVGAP
# How it was run: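 AFM imaging of samples taken at different time points of the ThT kinetics runs. hCT at 20 μM was incubated alone or with 5–20 μM test defensin at 37 °C. Fibril heights and lengths were measured from the images.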
# [3] = molecular target: T1, human calcitonin1-32 (hCT); test: CD secondary structure, hCT; type: biochemical; settings: pure 20 μM, 10 mM sodium phosphate pH 7.4, 37 °C, 24–72 h, BeStSel
# How it was run: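 Aβ, hIAPP or hCT at 20 μM, alone or co-incubated with test defensin at 37 °C. Circular dichroism spectra were deconvoluted with BestSel into secondary-structure fractions, including β-structure content.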
# SH-SY5Y cells [4] = test: MTT cell viability, SH-SY5Y; type: cell-based, human; settings: pure amyloid 20 μM, 24 h
# SH-SY5Y cells [5] = test: LDH cytotoxicity, SH-SY5Y; type: cell-based, human; settings: pure amyloid 20 μM, 24 h; % of positive control
# [6] = molecular target: human islet amyloid polypeptide1-37 (hIAPP) (Homo sapiens, UniProt P10997); test: CD secondary structure, hIAPP; type: biochemical; settings: pure 20 μM, 10 mM sodium phosphate pH 7.4, 37 °C, 24–72 h, BeStSel
# Sequence of human islet amyloid polypeptide1-37 (hIAPP) (P10997 34-70): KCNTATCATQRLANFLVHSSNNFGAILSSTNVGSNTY
# How it was run: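 Samples held 20 μM hIAPP with 0, 5 or 20 μM defensin. Circular dichroism spectra were recorded on the aggregates. Secondary-structure fractions, including β-structure content, were fitted from the spectra with BestSel.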
# RIN-m5F cells [7] = test: MTT cell viability, RIN-m5F; type: cell-based, rat; settings: pure amyloid 20 μM, 24 h
# RIN-m5F cells [8] = test: LDH cytotoxicity, RIN-m5F; type: cell-based, rat; settings: pure amyloid 20 μM, 24 h; % of positive control
# Staphylococcus aureus = settings: cited from earlier work
# Escherichia coli = settings: cited from earlier work
compound,measurement,setting,value
KLVFFGAIL,antibacterial and antifungal activities,[1],antibacterial and antifungal activities
CC[C@H](C)[C@H](NC(=O)[C@H](C)NC(=O)[C@@H](NC(=O)[C@H](CCC(N)=O)NC(=O)[C@@H]1CCCN1C(=O)[C@H](Cc1ccccc1)NC(=O)[C@@H](NC(=O)[C@H](Cc1c[nH]cn1)NC(=O)[C@H](Cc1ccccc1)NC(=O)[C@H](CCCCN)NC(=O)[C@H](CC(N)=O)NC(=O)[C@H](Cc1ccccc1)NC(=O)[C@H](CC(=O)O)NC(=O)[C@H](CCC(N)=O)NC(=O)[C@@H](NC(=O)[C@H](Cc1ccc(O)cc1)NC(=O)[C@@H](NC(=O)CNC(=O)[C@H](CC(C)C)NC(=O)[C@H](CCSC)NC(=O)[C@@H]1CSSC[C@H](N)C(=O)NCC(=O)N[C@@H](CC(N)=O)C(=O)N[C@@H](CC(C)C)C(=O)N[C@@H](CO)C(=O)N[C@@H]([C@@H](C)O)C(=O)N1)[C@@H](C)O)[C@@H](C)O)[C@@H](C)O)[C@@H](C)O)C(=O)NCC(=O)N[C@H](C(=O)NCC(=O)N[C@@H](C)C(=O)N1CCC[C@H]1C(N)=O)C(C)C [hCT],average height of fibrils,[2],16 nm
same,average length of fibrils,[2]; N up to 40,477 nm
same,β-structure content,[3],56.4%
same,cell viability,SH-SY5Y cells [4],67%
same,cell toxicity,SH-SY5Y cells [5],35%
CC[C@H](C)[C@H](NC(=O)[C@H](C)NC(=O)CNC(=O)[C@H](Cc1ccccc1)NC(=O)[C@H](CC(N)=O)NC(=O)[C@H](CC(N)=O)NC(=O)[C@H](CO)NC(=O)[C@H](CO)NC(=O)[C@H](Cc1c[nH]cn1)NC(=O)[C@@H](NC(=O)[C@H](CC(C)C)NC(=O)[C@H](Cc1ccccc1)NC(=O)[C@H](CC(N)=O)NC(=O)[C@H](C)NC(=O)[C@H](CC(C)C)NC(=O)[C@H](CCCNC(=N)N)NC(=O)[C@H](CCC(N)=O)NC(=O)[C@@H](NC(=O)[C@H](C)NC(=O)[C@@H]1CSSC[C@H](NC(=O)[C@@H](N)CCCCN)C(=O)N[C@@H](CC(N)=O)C(=O)N[C@@H]([C@@H](C)O)C(=O)N[C@@H](C)C(=O)N[C@@H]([C@@H](C)O)C(=O)N1)[C@@H](C)O)C(C)C)C(=O)N[C@@H](CC(C)C)C(=O)N[C@@H](CO)C(=O)N[C@@H](CO)C(=O)N[C@H](C(=O)N[C@@H](CC(N)=O)C(=O)N[C@H](C(=O)NCC(=O)N[C@@H](CO)C(=O)N[C@@H](CC(N)=O)C(=O)N[C@H](C(=O)N[C@@H](Cc1ccc(O)cc1)C(N)=O)[C@@H](C)O)C(C)C)[C@@H](C)O [hIAPP],β-structure content,[6],48.5%
same,cell viability,RIN-m5F cells [7],55%
same,cell toxicity,RIN-m5F cells [8],25%
same,bacteria growth,Staphylococcus aureus,hinder Staphylococcus aureus and Escherichia coli bacteria growth
same,bacteria growth,Escherichia coli,hinder Staphylococcus aureus and Escherichia coli bacteria growth
same,antibacterial and antifungal activities,[1],antibacterial and antifungal activities
GNNQQNY,antibacterial and antifungal activities,[1],antibacterial and antifungal activities
